# Source: PubChem BioAssay
# In the library only some 2.1% were active in any assay of this set; here they are far more common.
# APJ agonist: activates the human apelin receptor APJ; P35414; CHO-K1 APJ PathHunter beta-arrestin, luminescence; 0% DMSO wells, 100% apelin; activation, % at 20 µM; 330,000 compounds, 0.11% hits; AID 2520;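 active = activation more than six SD over the plate average, tested at 20 µM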;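 note: 0% = DMSO alone and 100% = apelin-13 at 10 nM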
#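 Incubation: overnight seeding, 90 min compound at 25 °C, 1 h detection; test system: PathHunter CHO-K1 APJ (AGTRL-1) beta-arrestin reporter cells; amount: 1000 cells/well; doses: one dose, 20 µM compound, 1% DMSO; measured by: beta-gal luminescence; measure: agonist-driven arrestin binding to APJ; benchmarks: negative DMSO alone, positive Apelin-13 at 10 nM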
# APJ antag: APJ receptor antagonism; 330,000 compounds, 0.32% hits; P35414; inhibition, % at 20 µM; CHO-K1 APJ beta-arrestin complementation, luminescence;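 active = inhibition above about 40% at 20 µM, limit read from the data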;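 note: cells challenged with 10 nM apelin-13 agonist together with compound; plate controls were apelin-13 plus DMSO wells for no effect and DMSO wells lacking apelin-13 for full effect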
# m5-HT2A agonist: agonists of mouse serotonin 5-HT2A receptor (HTR2A); P35363; CHO-K1 mHTR2A beta-arrestin complementation, luminescence; percent of 30 µM serotonin response; activation, % at 7.6 µM; 360,000 compounds, 0.66% hits;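 active = activation above a run cutoff, the mean activation of all tested compounds plus 3 SD, cut at about 14% in these data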;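 note: 0% = plate median of compound wells and 100% = 30 µM serotonin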
# CCR6 antagonist: blocks CCL20-driven beta-arrestin recruitment at human CCR6; inhibition, % at 20 µM; 340,000 compounds, 0.49% hits; CHO-K1 CCR6 PathHunter beta-arrestin, luminescence, CCL20-stimulated; AID 493098;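 active = compounds whose inhibition of the agonist-driven luminescence signal at 20 µM reaches about 50%, limit read from the data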;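 note: cells stimulated with CCL20 at 14 nM final; plate controls were DMSO with CCL20 for no effect and DMSO without agonist for full effect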
# Target sequence (P51684 whole entry, looked up): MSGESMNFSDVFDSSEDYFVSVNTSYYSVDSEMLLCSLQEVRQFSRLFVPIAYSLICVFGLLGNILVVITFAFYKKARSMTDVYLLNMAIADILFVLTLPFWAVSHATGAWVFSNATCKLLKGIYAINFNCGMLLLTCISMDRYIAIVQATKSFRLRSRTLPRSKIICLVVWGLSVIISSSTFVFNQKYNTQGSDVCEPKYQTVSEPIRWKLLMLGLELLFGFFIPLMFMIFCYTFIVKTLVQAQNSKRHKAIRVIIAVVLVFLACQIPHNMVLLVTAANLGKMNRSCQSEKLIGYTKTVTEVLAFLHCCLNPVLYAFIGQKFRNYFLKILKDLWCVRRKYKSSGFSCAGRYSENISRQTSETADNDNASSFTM
# EBI2 block: EBI2 (human) antagonism. EBI2 beta-arrestin recruitment, luminescence, 7a,25-OHC stimulated. AID 651636. inhibition, % at 5 µM. 360,000 compounds, 0.81% hits; in the data active = inhibition above about 38%;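 note: enzyme fragment complementation signal reports receptor beta-arrestin coupling in cells; 0% = agonist plus DMSO wells and 100% = wells without agonist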
# CXCR6 inh: blocks human CXCR6 beta-arrestin recruitment; O00574; CHO-K1 PathHunter CXCR6 beta-arrestin, luminescence; inhibition, % at 20 µM; 360,000 compounds, 0.36% hits; AID 602244; in the data active = inhibition above about 34%, passing the limit was not always enough;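 note: antagonist mode with CXCL16 agonist at 10 nM final; 0% = 10 nM CXCL16 with DMSO and 100% = unstimulated wells without agonist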
# EBI2 antag conf: EBI2 (human) antagonism, single concentration confirmation | shares compounds with EBI2 block | EBI2 beta-arrestin luminescence, 7a,25-OHC antagonism | 2,400 compounds, 29% hits | inhibition, % at 5 µM;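 active = inhibition of at least 50%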
# EBI2 agonist: activates EBI2, counter-screen for EBI2 antagonists. AID 652000. activation, % at 5 µM. shares compounds with EBI2 block. EBI2-expressing cells, agonist mode, luminescence, 60 min; 0% vehicle, 100% 7α,25-dihydroxycholesterol control. 2,400 tested, under 10 active;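 active = activation of at least 50%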
# bGal cs: beta-galactosidase inhibition counter-screen; inhibition, % at 5 µM; 2,400 compounds, 1% hits; AID 652176; shares compounds with EBI2 block; purified beta-galactosidase, luminescent Galacton Star, 15 min;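 active = replicate-average signal at least 3 plate SD below neutral wells, shown as high inhibition, flagging enzyme-inhibiting false positives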;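 note: 0% = DMSO wells with enzyme and 100% = wells lacking enzyme; higher means stronger loss of beta-gal luminescence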
# An asterisk follows results filed as active; / = no result shown.
SMILES,APJ agonist,APJ antag,m5-HT2A agonist,CCR6 antagonist,EBI2 block,CXCR6 inh,EBI2 antag conf,EBI2 agonist,bGal cs
Cc1ccc(CNC(=O)C2CCC(CNc3c(N4CCC(C)CC4)c(=O)c3=O)CC2)cc1 (centres undefined),-2,-2,2,9,84*,5,57*,1,12
COc1cc(OC)cc(C(=O)N2CCN(Cc3cccc(F)c3)CC2)c1,-1,2,0,3,-9,6,/,/,/
O=C(COc1ccc2ccccc2c1)N1CCN(c2ccccc2)CC1,-4,7,5,14,50*,13,40,-1,-18
O=C(Nc1ccc(F)cc1)c1cccc2ccccc12,-2,8,1,4,-1,10,/,/,/
O=C(NCc1cccnc1)Nc1cccc(NC(=O)NCc2cccnc2)c1,0,-16,1,4,-2,-1,/,/,/
COc1ccc(N(CC(=O)NCCSc2ccc(C)cc2)S(=O)(=O)c2ccccc2)c(OC)c1,5,5,-5,1,81*,1,47,1,2
Cc1ccc(S(=O)(=O)N2CCN(C(=O)CCc3c[nH]c4ccccc34)CC2)c(C)c1,-2,-8,-2,13,47*,2,29,-1,-3
Cc1ccc(C)c(S(=O)(=O)N2CCN(c3ncccn3)CC2)c1,-3,-5,0,10,-9,1,/,/,/
S=C(NCC1CCCO1)N1CCN(c2nc(-c3ccccc3)cs2)CC1 (centres undefined),2,2,-6,-8,40*,-3,22,-1,-8
CCCCn1nnnc1C(c1cc2ccccc2o1)N1CCN(C/C=C/c2ccccc2)CC1 (centres undefined),/,/,-8,/,62*,0,34,0,6
FC(F)(F)Oc1ccccc1C(c1nnnn1C1CCCC1)N1CCN(C/C=C/c2ccccc2)CC1 (centres undefined),/,/,-2,/,64*,24,39,-1,-8
COc1ccc(-c2c3c(nc4sc5c(=O)[nH]c(C)nc5c24)CCC3)cc1,-2,6,2,-4,3,5,/,/,/
O=C(c1cc2cc(F)ccc2[nH]1)N1CCN(c2cccc(Cl)c2)CC1,-3,20,-1,5,61*,-3,48,-1,0
CCc1nc2ccc(C(=O)Nc3cccc(OC)c3)cn2c1N(CC)Cc1cccc(Br)c1,/,/,0,/,13,13,/,/,/
Cn1nnnc1SCCNC(=O)C1CCC(=O)N(Cc2cccc(C(F)(F)F)c2)C1 (centres undefined),/,/,4,/,0,-5,/,/,/
O=C(Cc1ccccc1)NC(=S)Nc1ccc2oc(-c3ccccc3F)nc2c1,-2,9,-4,36,39*,12,22,0,6
Cc1ccccc1OCC(=O)N/N=C/c1cc2ccccc2nc1Cl,5,-9,6,10,30,-17,/,/,/
O=C(NCc1cccnc1)C1CCN(c2ccc(S(=O)(=O)N3CCOCC3)cc2Cl)CC1,-2,1,3,0,6,-1,/,/,/
Cc1ccc(/C=C/C(=O)NC(=S)N2CCN(C)CC2)cc1,-1,4,-4,-1,55*,3,49,0,-14
CN(Cc1ccccc1)C(=S)NC(=O)C1CCCCC1,-2,5,-2,7,0,-20,/,/,/
O=c1[nH]c(CN2CCN(S(=O)(=O)c3ccc4ccccc4c3)CC2)nc2ccccc12,-1,-5,-1,10,53*,-4,25,4,5
Cc1c(Cl)c([N+](=O)[O-])nn1CC(=O)N1CCc2ccccc2C1,-2,13,5,-7,-14,2,/,/,/
COc1ccc([C@H]2CC(=O)C=C(/C=C/c3ccc(C(F)(F)F)cc3)C2)cc1,-4,8,-6,-9,65*,6,33,0,9
Cc1ccc(-c2nnc(N3CCN(C(=O)COc4cccc(C)c4)CC3)c3ccccc23)cc1,1,8,1,12,63*,-1,32,-1,-12
COC(=O)[C@]12CCCCC=C1N(Cc1cccc3ccccc13)C(=O)[C@H](CC(=O)NCCCCc1ccccc1)C2,/,/,-6,/,47*,13,36,1,4
SMILES,APJ agonist,APJ antag,m5-HT2A agonist,CCR6 antagonist,EBI2 block,CXCR6 inh,EBI2 antag conf,EBI2 agonist,bGal cs
COc1ccc(C(=O)Nc2ccc3ccccc3c2)cc1,3,1,-5,15,55*,-5,38,0,-6
CCOc1ccc(-c2cc(CCCC(=O)NCc3ccco3)no2)cc1,0,13,1,13,0,3,/,/,/
Cc1occc1-c1nnc(SCC(N)=O)n1Cc1ccccc1,-1,-8,-2,0,10,-2,/,/,/
O=C(COc1ccc2ccccc2c1)Nc1ccc(S(=O)(=O)N2CCCCCC2)cc1,3,4,-2,10,56*,-12,12,1,9
CCOC(=O)c1nnn(CC(=O)N2N=C(c3ccccc3)CC2c2ccccc2)c1C(=O)OCC (centres undefined),-8,-14,-4,9,3,6,/,/,/
ON(CCc1ccccn1)Cc1ccccc1,/,/,-2,33,-13,22,/,/,/
O=C(c1cc(-c2ccc(F)cc2)no1)N1CCN(Cc2ccc3c(c2)OCO3)CC1,-5,20,0,0,76*,-10,49,1,3
Nc1n[nH]c(CCCO)n1,4,-11,7,11,-6,1,/,/,/
CCOC(=O)C1CCN(C(=O)c2cc3cc(F)ccc3[nH]2)CC1,-3,-27,1,8,62*,4,41,3,0
Cc1nc2ccc(S(=O)(=O)NCC(=O)NCc3ccc(Cl)cc3)cc2s1,6,-12,0,12,6,-2,/,/,/
CC(C)(C)c1ccc(C(=O)Nc2ccccc2Cl)cc1,-3,-3,-3,-1,10,3,/,/,/
COc1ccccc1C(=O)NC(=O)COc1ccc([N+](=O)[O-])cc1,-2,13,4,4,-1,3,/,/,/
CCOC(=O)C1=C(N)N(c2ccccc2Oc2ccccc2)C(=O)C1,0,9,3,12,-4,30,/,/,/
O=C(CS)Nc1ccc2ccccc2c1,/,/,11,8,40*,-6,26,0,3
